≈ marks a conversion by molar mass, not a printed value.
What was measured:
Assay type in all cases: functional
Fusarium oxysporum = experiment: Antifungal activity against […] oxysporum CICC 41029 after 48 hrs by broth dilution assay; conditions: CICC 41029, 48 h
Summary of the method: (§1)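 Conventional broth dilution. Fungi were grown on PDA at 28 °C for 72 h. Seed culture was diluted in PYG (peptone 1.0%, glucose 2.0%, yeast extract 1.0%) in 96-well plates. DMSO stocks (10 mg/mL) were serially diluted to in-test 0.78–100 μg/mL. Plates were incubated 48 h at 28 °C, humidified. Ketoconazole was the positive control and DMSO the negative control. MIC was the endpoint.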

Botryosphaeria dothidea = experiment: Antifungal activity against Botryosphaeria dothidea CICC 2678 after 48 hrs by broth dilution assay; conditions: CICC 2678, 48 h; summary of the method: as §1
Alternaria brassicicola = experiment: Antifungal activity against Alternaria brassicicola CICC 2646 after 48 hrs by broth dilution assay; conditions: CICC 2646, 48 h; summary of the method: as §1
Vibrio alginolyticus = experiment: Antibacterial activity against Vibrio alginolyticus CICC 21664 after 48 hrs by broth dilution method; conditions: CICC 21664, 48 h
Summary of the method: (§2)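 Microbroth dilution in LB medium (peptone 10 g/L, yeast extract 5 g/L, NaCl 10 g/L). Ciprofloxacin served as positive control. MIC was read as the endpoint.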

Vibrio anguillarum = experiment: Antibacterial activity against Vibrio anguillarum CICC 10475 after 48 hrs by broth dilution method; summary of the method: as §2
Vibrio parahaemolyticus = experiment: Antibacterial activity against Vibrio parahaemolyticus CICC 10552 after 48 hrs by broth dilution method; summary of the method: as §2

SMILES	MIC (Fusarium oxysporum)	MIC (Botryosphaeria dothidea)	MIC (Alternaria brassicicola)	MIC (Vibrio alginolyticus)	MIC (Vibrio anguillarum)	MIC (Vibrio parahaemolyticus)	MIC (Vibrio anguillarum; Vibrio anguillarum, CICC 10475, 48 h, read-out: MIC)	MIC (Vibrio parahaemolyticus; Vibrio parahaemolyticus, CICC 10552, 48 h, read-out: MIC)
CO[C@@H]1CO[C@@]2(CC3=CC(=O)[C@@](C)(O)[C@@H](OC(=O)c4c(C)cc(O)cc4O)[C@@H]3CO2)C1	> 50 µg/mL	> 50 µg/mL	> 50 µg/mL	25 µg/mL (≈ 57.5 µM)				
COC(CO)CC1=CC2=CC(=O)[C@@](C)(O)[C@@H](OC(=O)c3c(C)cc(O)cc3O)[C@@H]2CO1 (stereo in doubt; 6)					13 µg/mL (≈ 29.9 µM)	6.3 µg/mL (≈ 14.5 µM)		
C/C=C(\C)[C@H](OC(C)=O)[C@H](C)C(=O)O[C@@]1(C)C(=O)C=C2C=C(C3=C(C)CCCC3=O)OC=C2C1=O	6.3 µg/mL (≈ 13.1 µM)	13 µg/mL (≈ 26.9 µM)	13 µg/mL (≈ 26.9 µM)					
C/C=C(\C)[C@H](OC(C)=O)[C@H](C)C(=O)O[C@@]1(C)C(=O)C2=COC(C3=C(C)CCCC3=O)=CC2=C(Cl)C1=O	1.6 µg/mL (≈ 3.09 µM)	13 µg/mL (≈ 25.1 µM)	1.6 µg/mL (≈ 3.09 µM)					
COC(CO)CC1=CC2=CC(=O)[C@@](C)(O)[C@@H](OC(=O)c3c(C)cc(O)cc3O)[C@@H]2CO1 (stereo in doubt; 7)					6.3 µg/mL (≈ 14.5 µM)	25 µg/mL (≈ 57.5 µM)		
O=C(O)c1cn(C2CC2)c2cc(N3CCNCC3)c(F)cc2c1=O [CIPROFLOXACIN]				13 µg/mL (≈ 39.2 µM)			6.3 µg/mL (≈ 19 µM)	3.1 µg/mL (≈ 9.36 µM)
CC(=O)N1CCN(c2ccc(OCC3COC(Cn4ccnc4)(c4ccc(Cl)cc4Cl)O3)cc2)CC1 (configuration not stated) [KETOCONAZOLE]	6.3 µg/mL (≈ 11.9 µM)	3.1 µg/mL (≈ 5.83 µM)	3.1 µg/mL (≈ 5.83 µM)					
C/C=C(\C)[C@H](OC(C)=O)[C@H](C)C(=O)O[C@@]1(C)C(=O)C=C2C=C(c3c(C)cccc3O)OC=C2C1=O	25 µg/mL (≈ 52 µM)	3.1 µg/mL (≈ 6.45 µM)	6.3 µg/mL (≈ 13.1 µM)					
CO[C@H]1CO[C@@]2(CC3=CC(=O)[C@@](C)(O)[C@@H](OC(=O)c4c(C)cc(O)cc4O)[C@@H]3CO2)C1	> 50 µg/mL	> 50 µg/mL	> 50 µg/mL	25 µg/mL (≈ 57.5 µM)				
